Measured values from ChEMBL document CHEMBL1148469, “Structural basis for the synthesis of indirubins as potent and selective inhibitors of glycogen synthase kinase-3 and cyclin-dependent kinases” (J Med Chem, 2004).

Tests used:
[1] = molecular target: Cyclin-dependent kinase 5/CDK5 activator 1 (Homo sapiens, UniProt Q00535); assay: Inhibitory activity against Cyclin-dependent kinase 5-p35nck5a; format: protein-complex assay
Summary of the method: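 Recombinant mammalian CDK5 and p25 (truncated p35 activator), each expressed in E. coli as a GST fusion, purified on glutathione-agarose and mixed in equal amounts. IC50 from dose-response curves.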

[2] = molecular target: Glycogen synthase kinase-3 alpha/beta (Sus scrofa); assay: Inhibitory activity against GSK-3-alpha/beta from porcine brain
[3] = molecular target: Cyclin-dependent kinase 1/cyclin B (Marthasterias glacialis); assay: Inhibitory activity against cyclin dependent kinase 1-cyclinB from starfish (Marthasterias glacialis) oocytes
[4] = molecular target: Glycogen synthase kinase-3 alpha/beta (Sus scrofa); assay: Inhibition of glycogen synthase kinase-3-alpha/beta (GSK-3-alpha/beta) in porcine brain relative to indirubin

Chain of Cyclin-dependent kinase 5/CDK5 activator 1 (Q00535 whole entry, the tested form may be a part): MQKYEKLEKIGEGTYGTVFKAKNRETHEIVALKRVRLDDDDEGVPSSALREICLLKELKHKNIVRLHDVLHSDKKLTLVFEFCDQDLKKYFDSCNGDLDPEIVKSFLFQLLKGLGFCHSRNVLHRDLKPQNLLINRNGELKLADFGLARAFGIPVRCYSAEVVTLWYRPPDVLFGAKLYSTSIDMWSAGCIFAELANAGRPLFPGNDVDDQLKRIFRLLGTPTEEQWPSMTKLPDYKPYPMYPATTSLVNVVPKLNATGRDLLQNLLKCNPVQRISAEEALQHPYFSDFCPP
Chain of Cyclin-dependent kinase 5/CDK5 activator 1 (Q15078 whole entry, further chain, the tested form may be a part): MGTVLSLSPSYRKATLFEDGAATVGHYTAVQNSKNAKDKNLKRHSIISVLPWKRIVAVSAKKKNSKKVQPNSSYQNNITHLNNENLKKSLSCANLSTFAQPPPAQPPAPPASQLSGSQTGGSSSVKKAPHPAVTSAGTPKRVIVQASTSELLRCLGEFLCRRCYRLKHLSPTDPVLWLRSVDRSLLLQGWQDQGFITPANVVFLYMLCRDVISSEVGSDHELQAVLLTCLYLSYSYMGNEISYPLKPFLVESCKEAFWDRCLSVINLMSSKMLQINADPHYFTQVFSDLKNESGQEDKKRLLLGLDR

| IC50 [1] [nM] | IC50 [2] [nM] | IC50 [3] [nM] | IC50 [4] [nM] | Compound |
| --- | --- | --- | --- | --- |
| 1300 | 120 | 17000 | – | O=Nc1c(-c2c(O)[nH]c3cc(Br)ccc23)[nH]c2cc(Br)ccc12 |
| > 100000 | > 100000 | 92000 | – | Cn1c(O)c(-c2[nH]c3ccccc3c2N=O)c2ccc(Br)cc21 |
| 300 | – | – | – | CC(=O)O/N=C1/C(c2c(O)[nH]c3cc(F)ccc23)=Nc2ccccc21 |
| 300 | – | – | – | O=Nc1c(-c2c(O)[nH]c3cc(I)ccc23)[nH]c2ccccc12 |
| – | – | 3000 | – | O=Nc1c(-c2c(O)[nH]c3ccccc23)[nH]c2cc(Br)ccc12 |
| 150 | – | – | – | O=Nc1c(-c2c(O)[nH]c3cc(Br)c([N+](=O)[O-])cc23)[nH]c2ccccc12 |
| 130 | – | – | – | Cc1cc2c(-c3[nH]c4ccccc4c3N=O)c(O)[nH]c2cc1Br |
| – | – | – | 350 | O=C1C(c2c(O)[nH]c3ccccc23)=Nc2ccc(Br)cc21 |
| 100 | 20 | 650 | – | O=Nc1c(-c2c(O)[nH]c3cc(Cl)ccc23)[nH]c2ccccc12 |
| – | – | – | 78 | O=C1C(c2c(O)[nH]c3ccc(F)cc23)=Nc2ccccc21 |
| 150 | 130 | 320 | – | O=Nc1c(-c2c(O)[nH]c3cc(F)ccc23)[nH]c2ccccc12 |
| 420 | 60 | 1200 | – | C=Cc1ccc2c(-c3[nH]c4ccccc4c3N=O)c(O)[nH]c2c1 |
| > 100000 | – | 73000 | – | Cn1c(O)c(-c2[nH]c3ccccc3c2N=O)c2ccccc21 |
| 1000 | – | – | – | O=C1C(c2c(O)[nH]c3cc(F)ccc23)=Nc2ccccc21 |

Continued, molecule first:

| Compound | IC50 [1] [nM] | IC50 [2] [nM] | IC50 [3] [nM] | IC50 [4] [nM] |
| --- | --- | --- | --- | --- |
| Cn1c(O)c(C2=Nc3ccccc3C2=O)c2ccc(Br)cc21 | > 100000 | > 100000 | > 100000 | – |
| C=Cc1ccc2c(C3=Nc4ccccc4C3=O)c(O)[nH]c2c1 | 2400 | 240 | 4200 | – |
| O=C1C(c2c(O)[nH]c3ccc(Br)cc23)=Nc2ccc(Br)cc21 | – | – | – | 250 |
| Cn1c(O)c(C2=Nc3ccccc3C2=O)c2ccccc21 | > 100000 | – | > 100000 | – |
| O=C1C(c2c(O)[nH]c3cc(Cl)ccc23)=Nc2ccccc21 | > 100000 | 140 | > 100000 | – |
| O=C1C(c2c(O)[nH]c3cc(Cl)c(Cl)cc23)=Nc2ccccc21 | 60000 | 30 | 45000 | – |
| Cc1cc2c(C3=Nc4ccccc4C3=O)c(O)[nH]c2cc1Br | 60000 | 25 | 30000 | – |
| Cc1ccc2[nH]c(O)c(C3=Nc4ccccc4C3=O)c2c1 | – | – | – | 62 |
| O=C1C(c2c(O)[nH]c3cc(Br)c([N+](=O)[O-])cc23)=Nc2ccccc21 | > 100000 | 100 | > 100000 | – |
| O=C1C(c2c(O)[nH]c3cc(Br)ccc23)=Nc2ccccc21 | 53000 | – | – | – |
| CC(=O)O/N=C1/C(c2c(O)[nH]c3cc(I)ccc23)=Nc2ccccc21 | 1300 | 13 | 2200 | – |
| CC(=O)O/N=C1/C(c2c(O)[nH]c3ccccc23)=Nc2ccccc21 | 700 | – | – | – |
| O=C1C(c2c(O)[nH]c3ccccc23)=Nc2cc(Br)ccc21 | > 100000 | 22000 | > 100000 | – |
| CO/N=C1/C(c2c(O)[nH]c3ccccc23)=Nc2ccccc21 | 400 | – | – | – |
| C=Cc1ccc2c(C3=Nc4ccccc4/C3=N\OC(C)=O)c(O)[nH]c2c1 | 400 | 65 | 1600 | – |
| CC(=O)O/N=C1/C(=C2/C(=O)Nc3cc(Cl)c(Cl)cc32)Nc2ccccc21 [INDIRUBIN 1] | 100 | 4 | 30000 | – |
| CC(=O)O/N=C1/C(=C2/C(=O)Nc3cc(Br)c(C)cc32)Nc2ccccc21 | 30000 | 7 | 31000 | – |
| O=C1C(c2c(O)[nH]c3ccc(Br)cc23)=Nc2ccccc21 | – | – | – | 55 |
| CC(=O)O/N=C1/C(=C2/C(=O)Nc3cc(Br)c([N+](=O)[O-])cc32)Nc2ccccc21 | 31000 | 6 | 11000 | – |
| O=C1C(c2c(O)[nH]c3cccc(Cl)c23)=Nc2ccccc21 | 10000 | > 100000 | 10000 | – |
| O=C1C(c2c(O)[nH]c3cc(I)ccc23)=Nc2ccccc21 | 5300 | 55 | 1600 | – |
| CC(=O)O/N=C1/C(c2c(O)[nH]c3cc(Cl)ccc23)=Nc2ccccc21 | 200 | 17 | 30000 | – |
| CC(=O)O/N=C1/C(=C2/C(=O)Nc3cc(Br)ccc32)Nc2ccccc21 [6-BROMOINDIRUBIN-3'-ACETOXIME] | 2400 | 10 | 63000 | – |
| O=C1C(c2c(O)[nH]c3ccc([N+](=O)[O-])cc23)=Nc2ccccc21 | – | – | – | 42 |
| O=C1C(c2c(O)[nH]c3cc(Br)ccc23)=Nc2cc(Br)ccc21 | > 100000 | 4500 | > 100000 | – |
| O=C1C(c2c(O)[nH]c3ccc(Cl)cc23)=Nc2ccccc21 | – | – | – | 50 |
| CO/N=C1/C(c2c(O)[nH]c3cc(Br)ccc23)=Nc2ccccc21 | 2200 | 30 | 3700 | – |
